≈ marks a conversion by molar mass, not a printed value.
Legend:
[1] = target: Acetylcholinesterase (Homo sapiens) (UniProt P22303)
Candida albicans = experiment: Antifungal activity against Candida albicans by broth dilution method; type: functional
In short: (§1)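 Antifungal MIC determined by broth dilution, reported in µg/mL. Amphotericin B served as the positive control.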

Cryptococcus neoformans = experiment: Antifungal activity against Cryptococcus neoformans by broth dilution method; type: functional
In short: as §1

Klebsiella pneumoniae = experiment: Antibacterial activity against Klebsiella pneumoniae by broth dilution method; type: functional
In short: (§2)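 Broth dilution MIC determination against the bacterium, reported in µg/mL. Gentamicin served as the positive control.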

Escherichia coli = experiment: Antibacterial activity against Escherichia coli by broth dilution method; type: functional
In short: as §2

Staphylococcus aureus [2] = experiment: Antibacterial activity against methicillin-resistant Staphylococcus aureus by broth dilution method; type: functional
In short: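 Broth dilution giving an MIC in µg/mL, with gentamicin as the antibacterial positive control. The same series covered E. coli, K. pneumoniae, S. aureus, S. pyogenes and two fungi.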

Staphylococcus aureus [3] = experiment: Antibacterial activity against Staphylococcus aureus by broth dilution method; type: functional
In short: as §2

Streptococcus pyogenes = experiment: Antibacterial activity against Streptococcus pyogenes by broth dilution method; type: functional
In short: as §2

Acetylcholinesterase (Homo sapiens), sequence (P22303 whole entry): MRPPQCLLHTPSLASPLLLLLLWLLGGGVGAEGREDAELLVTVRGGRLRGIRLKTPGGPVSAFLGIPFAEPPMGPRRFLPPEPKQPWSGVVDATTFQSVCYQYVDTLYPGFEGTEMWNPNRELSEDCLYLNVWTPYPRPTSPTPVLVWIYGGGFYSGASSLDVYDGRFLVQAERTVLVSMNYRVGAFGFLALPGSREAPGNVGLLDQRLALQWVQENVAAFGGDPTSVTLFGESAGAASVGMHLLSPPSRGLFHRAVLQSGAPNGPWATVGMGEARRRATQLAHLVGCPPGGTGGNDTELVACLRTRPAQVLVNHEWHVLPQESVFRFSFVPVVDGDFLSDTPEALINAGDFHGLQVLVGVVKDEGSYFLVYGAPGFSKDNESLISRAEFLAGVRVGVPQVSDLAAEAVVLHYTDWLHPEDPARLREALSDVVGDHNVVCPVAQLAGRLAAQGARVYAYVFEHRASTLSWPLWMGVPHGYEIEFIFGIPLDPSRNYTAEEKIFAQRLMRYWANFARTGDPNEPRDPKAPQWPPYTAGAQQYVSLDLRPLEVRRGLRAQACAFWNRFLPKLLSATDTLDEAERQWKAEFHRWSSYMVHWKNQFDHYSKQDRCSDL

Compound | MIC [1] | MIC (Candida albicans) | MIC (Cryptococcus neoformans) | MIC (Klebsiella pneumoniae) | MIC (Escherichia coli) | MIC (Staphylococcus aureus [2]) | MIC (Staphylococcus aureus [3]) | MIC (Streptococcus pyogenes)
CC/C=C/[C@@]12[C@@H]3C[C@H]4[C@H]5[C@H](C)/C(=C6/OC(=O)C(C)=C6OC)O[C@]5(O3)[C@@H]1CCN42 | 5 ng | – | – | – | – | – | – | –
CCCC[C@@]12C3CCN1[C@H]1C[C@H]2O[C@@]32O/C(=C3\OC(=O)C(C)=C3OC)[C@@H](C)[C@H]12 | 10 ng | – | – | – | – | – | – | –
CC[C@H](O)C[C@@]12[C@@H]3C[C@H]4[C@H]5[C@H](C)/C(=C6/OC(=O)C(C)=C6OC)O[C@]5(O3)[C@@H]1CCN42 | 10 ng | – | – | – | – | – | – | –
CC[C@H](O)C[C@@]12[C@@H]3C[C@H]4[C@H]5[C@H](C)/C(=C6\OC(=O)C(C)=C6OC)O[C@]5(O3)[C@@H]1CCN42 | 10 ng | – | – | – | – | – | – | –
CC[C@H](O)C[C@@]12[C@@H]3C[C@H]4[C@H]5[C@H](C)[C@@H]([C@@H]6OC(=O)C(C)=C6OC)O[C@]5(O3)[C@@H]1CCN42 | 100 ng | – | – | – | – | – | – | –
CC[C@H](O)C[C@@]12[C@@H]3C[C@H]4[C@H]5[C@H](C)[C@@H]([C@H]6OC(=O)C(C)=C6OC)O[C@]5(O3)[C@@H]1CCN42 | 50 ng | – | – | – | – | – | – | –
C[C@@H]1[C@H](O)[C@@H](C)/C=C/C=C/C=C/C=C/C=C/C=C/C=C/[C@H](O[C@@H]2O[C@H](C)[C@@H](O)[C@H](N)[C@@H]2O)C[C@@H]2O[C@](O)(C[C@@H](O)C[C@@H](O)[C@H](O)CC[C@@H](O)C[C@@H](O)CC(=O)O[C@H]1C)C[C@H](O)[C@H]2C(=O)O [AMPHOTERICIN B] | – | 15.6 µg/mL (≈ 16.9 µM) | 3.9 µg/mL (≈ 4.22 µM) | – | – | – | – | –
COc1cc(-c2cc3c(O)cccc3o2)c(C)c(O)c1C [STEMOFURAN E] | – | 31.3 µg/mL (≈ 110 µM) | 7.8 µg/mL (≈ 27.4 µM) | 62.5 µg/mL (≈ 220 µM) | 62.5 µg/mL (≈ 220 µM) | 15.6 µg/mL (≈ 54.9 µM) | 62.5 µg/mL (≈ 220 µM) | –
COc1cc(-c2cc3c(O)cccc3o2)c(C)c(OC)c1C [STEMOFURAN J] | – | 31.3 µg/mL (≈ 105 µM) | 7.8 µg/mL (≈ 26.1 µM) | 62.5 µg/mL (≈ 209 µM) | 62.5 µg/mL (≈ 209 µM) | 15.6 µg/mL (≈ 52.3 µM) | 62.5 µg/mL (≈ 209 µM) | 62.5 µg/mL (≈ 209 µM)
COc1cc(O)c(C)c(-c2cc3c(O)cc(OC)cc3o2)c1 [STEMOFURAN M] | – | 31.3 µg/mL (≈ 104 µM) | 31.3 µg/mL (≈ 104 µM) | 62.5 µg/mL (≈ 208 µM) | 125 µg/mL (≈ 416 µM) | 31.3 µg/mL (≈ 104 µM) | 31.3 µg/mL (≈ 104 µM) | 62.5 µg/mL (≈ 208 µM)
COc1cc(OC)c(C)c(-c2cc3c(O)cc(OC)cc3o2)c1 [STEMOFURAN P] | – | 15.6 µg/mL (≈ 49.6 µM) | 7.8 µg/mL (≈ 24.8 µM) | 125 µg/mL (≈ 398 µM) | 62.5 µg/mL (≈ 199 µM) | 62.5 µg/mL (≈ 199 µM) | 31.3 µg/mL (≈ 99.6 µM) | –
GENTAMICIN | – | – | – | 11.3 µg/mL | 11.3 µg/mL | 45 µg/mL | 22.5 µg/mL | 5.6 µg/mL

— ChEMBL document CHEMBL1806392, “Phytochemical studies on Stemona aphylla: isolation of a new stemofoline alkaloid and six new stemofurans” (2011)
